The test system of experiment [1] is HUVEC. Briefly: Inhibition of cell proliferation of HUVEC after 72 hrs by crystal violet adhesion based colorimetric assay. Format: functional. The following applies: Homo sapiens. The method, boiled down:
(§1)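 Crystal violet adhesion: HUVEC 3 × 10^3, MDA-MB-231 5 × 10^3 cells/well, treated 72 h at varied concentrations (up to 10 µM); fixed 4% paraformaldehyde 15 min, PBS pH 7.4 wash, 0.04% crystal violet 30 min, solubilized 2% Triton X-100, OD 595 nm. Mean of three independent experiments in triplicate; IC50 from sigmoid dose–response curve.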

Experiment [2] has as its target Neuropilin-1 (Homo sapiens) (UniProt O14786). Briefly: Inhibition of biotinylated VEGFA165 binding to NRP1 (unknown origin) at 10 uM by chemiluminescent assay. The method, boiled down:
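NRP-1 coated overnight at 0.2 µg/mL in PBS, 4 °C; washed PBS/0.5% Tween 20, blocked 0.5% BSA 2 h 37 °C. Compound preincubated 1 h at 37 °C, then biotinylated VEGF-A165 with 4 µg/mL heparin 2 h at 37 °C; chemiluminescent read-out; percent displacement of bound tracer at 10 µM.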

Experiment [3] relates to MDA-MB-231. The experiment is described as follows: Inhibition of cell proliferation of human MDA-MB-231 after 72 hrs by crystal violet adhesion based colorimetric assay. Format: functional. The following applies: MDA-MB-231, 72 h. The method, boiled down:
as §1

For experiment [4], the system named is HUVEC. The experiment is described as follows: Cytotoxicity against HUVEC after 48 hrs by WST1 assay. Format: functional, cell-based. The note with it: Homo sapiens. A digest of the protocol: (§2)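 WST-1 viability: HUVEC seeded 3 × 10^3, MDA-MB-231 5 × 10^3 cells/well; compounds added one day after seeding at varied concentrations (up to 10 µM); after 48 h medium removed, WST-1 added, 1–2 h at 37 °C, OD 490 nm. Mean of three independent experiments, triplicate per concentration; IC50 from sigmoid dose–response fit.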
A general note: Tetrazolium assays rely on reduction of a dye to a coloured formazan, in cell work by metabolically active cells.

Experiment [5] has as its system MDA-MB-231. Briefly: Cytotoxicity against human MDA-MB-231 after 48 hrs by WST1 assay. Format: functional, cell-based. The following applies: MDA-MB-231, 48 h. The method, boiled down:
as §2

Bounds are passed on as bounds.

Chain of Neuropilin-1 (Homo sapiens) (O14786 whole entry): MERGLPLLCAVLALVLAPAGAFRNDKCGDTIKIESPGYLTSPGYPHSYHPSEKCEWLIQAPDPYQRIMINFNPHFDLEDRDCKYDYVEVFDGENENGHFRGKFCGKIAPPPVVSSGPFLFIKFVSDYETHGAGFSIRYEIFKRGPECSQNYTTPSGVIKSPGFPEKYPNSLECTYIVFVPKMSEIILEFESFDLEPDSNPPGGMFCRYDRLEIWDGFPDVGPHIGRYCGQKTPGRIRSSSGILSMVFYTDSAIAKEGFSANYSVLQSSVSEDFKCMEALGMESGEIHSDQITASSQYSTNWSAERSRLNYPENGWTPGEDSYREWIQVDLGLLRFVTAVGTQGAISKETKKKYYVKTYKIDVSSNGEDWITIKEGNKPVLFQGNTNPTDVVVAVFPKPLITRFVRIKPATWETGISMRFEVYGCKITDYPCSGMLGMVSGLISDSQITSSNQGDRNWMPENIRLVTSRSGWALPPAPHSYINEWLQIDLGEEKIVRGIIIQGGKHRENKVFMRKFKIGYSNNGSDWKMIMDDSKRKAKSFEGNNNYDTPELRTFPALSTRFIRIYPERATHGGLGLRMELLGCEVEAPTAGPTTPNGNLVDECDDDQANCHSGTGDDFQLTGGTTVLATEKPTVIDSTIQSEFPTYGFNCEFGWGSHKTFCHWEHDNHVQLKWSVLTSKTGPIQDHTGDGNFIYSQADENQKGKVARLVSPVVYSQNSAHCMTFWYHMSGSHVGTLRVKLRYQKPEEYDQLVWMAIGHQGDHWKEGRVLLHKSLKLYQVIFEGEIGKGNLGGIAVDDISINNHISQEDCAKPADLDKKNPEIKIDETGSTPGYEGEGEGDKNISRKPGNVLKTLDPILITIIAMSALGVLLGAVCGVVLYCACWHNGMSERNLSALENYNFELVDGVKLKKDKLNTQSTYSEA

One may read the IC50 as the concentration that inhibits the measured activity by half. Read a low IC50 as greater potency. The inhibition is the change of the read-out against control, counted positive when it falls. A lower inhibition goes with a weak effect. In the experiment with HUVEC [1], `N#Cc1ccc2[nH]c(-c3cccc(NC(=S)NC(=O)c4ccc5c(c4)OCO5)c3)nc2c1` registered a half-maximal inhibitory concentration (IC50) of 6 µM. Further, the inhibition in experiment [2] came to 37%.

In the case of `S=C(NCc1ccc2c(c1)OCO2)Nc1cccc(-c2nc3ccccc3[nH]2)c1`, the IC50 in the experiment with MDA-MB-231 [3], with HUVEC [1], in the experiment on HUVEC [4] and with MDA-MB-231 [5] was above 10 µM throughout.

For the molecule `O=C(NC(=S)Nc1cccc(-c2nc3ccccc3[nH]2)c1)c1ccc2c(c1)OCCO2`, the IC50 in the experiment on MDA-MB-231 [3] is 0.5 µM; in the experiment on HUVEC [1], below 0.1 µM; with HUVEC [4], 0.05 µM; in the experiment with MDA-MB-231 [5], 0.4 µM. Moreover, the inhibition in experiment [2] came out at 38%.

Regarding `O=C(NC(=S)Nc1cccc(-c2nc3ccccc3s2)c1)c1ccc2c(c1)OCO2`, the IC50 came to 8 µM in the experiment on MDA-MB-231 [3], 0.9 µM in the experiment on HUVEC [1], 1 µM with HUVEC [4] and 10 µM with MDA-MB-231 [5]. Also, the inhibition in experiment [2] was determined as 14%.

Turning to `CCOc1ccc(C(=O)NC(=S)Nc2cccc(-c3nc4ccccc4[nH]3)c2)cc1OCC`, the IC50 in the experiment with HUVEC [1] and in the experiment on HUVEC [4] was 8 µM each time. This molecule registered an inhibition in experiment [2] of 14%.

In the case of `Cc1ccc(-c2nc3ccccc3[nH]2)cc1NC(=S)NC(=O)c1ccc2c(c1)OCCO2`, the IC50 in the experiment on MDA-MB-231 [3] stood at 0.5 µM; in the experiment on HUVEC [1] it was 0.15 µM; with HUVEC [4] it was 0.24 µM; with MDA-MB-231 [5], 0.53 µM. The molecule also came in with an inhibition in experiment [2] of 34%.

As to `N#Cc1ccc2[nH]c(-c3cccc(NC(=S)NC(=O)c4ccc5c(c4)OCCO5)c3)nc2c1`, the IC50 is 1 µM with HUVEC [4] and above 10 µM with MDA-MB-231 [5]. In addition, the inhibition in experiment [2] came out at 0%.

In the case of `Cc1ccc(-c2nc3ccccc3[nH]2)cc1NC(=S)NC(=O)c1ccccc1`, the IC50 in the experiment with MDA-MB-231 [3], with HUVEC [1], in the experiment on HUVEC [4] and in the experiment on MDA-MB-231 [5] was above 10 µM in each case.

As to `Cc1ccc(-c2nc3cc(F)ccc3[nH]2)cc1NC(=S)NC(=O)c1ccc2c(c1)OCO2`, the IC50 with HUVEC [1] and in the experiment on HUVEC [4] was above 10 µM throughout.

For the molecule `Cc1ccc(-c2nc3ccccc3s2)cc1NC(=S)NC(=O)c1ccc2c(c1)OCO2`, the IC50 with MDA-MB-231 [3] was above 10 µM; with HUVEC [1] it was 5 µM; in the experiment with HUVEC [4] it was 5 µM; in the experiment with MDA-MB-231 [5] it was above 10 µM.

Take `O=C(NC(=S)Nc1cccc(-c2nc3ccccc3[nH]2)c1)c1ccc2c(c1)OCO2`: the IC50 with MDA-MB-231 [3] amounted to 6 µM; with HUVEC [1] it was 0.3 µM; in the experiment with HUVEC [4], 0.3 µM; with MDA-MB-231 [5] it was 6 µM. The inhibition in experiment [2] stood at 46%.

As for `O=C(NC(=S)Nc1cccc(-c2nc3ccccc3[nH]2)c1)c1ccccc1`, the IC50 in the experiment with MDA-MB-231 [3], with HUVEC [1], in the experiment with HUVEC [4] and in the experiment with MDA-MB-231 [5] was above 10 µM throughout.

In the case of `Cc1ccc(-c2nc3ccccc3[nH]2)cc1NC(=S)NC(=O)c1ccc2c(c1)OCO2`, the IC50 with MDA-MB-231 [3] turned out to be 6 µM; in the experiment with HUVEC [1], 0.75 µM; in the experiment with HUVEC [4] it was 1.5 µM; in the experiment on MDA-MB-231 [5], 6 µM.

Regarding `COc1ccc(C(=O)NC(=S)Nc2cccc(-c3nc4ccccc4[nH]3)c2)cc1OC`, the IC50 was 10 µM in the experiment with MDA-MB-231 [3], 5 µM with HUVEC [1], 6 µM in the experiment on HUVEC [4] and above 10 µM in the experiment with MDA-MB-231 [5].

Consider `COc1ccc(C(=O)NC(=O)Nc2cccc(-c3nc4ccccc4[nH]3)c2)cc1OC`, for which the IC50 with HUVEC [1] and with HUVEC [4] was 8 µM throughout.

`CCOc1ccc(C(=O)NC(=S)Nc2cc(-c3nc4ccccc4[nH]3)ccc2C)cc1OCC` yielded an IC50 in the experiment on HUVEC [1] of 6 µM. Moreover, the inhibition in experiment [2] turned out to be 32%.

In the case of `O=C(NC(=S)Nc1cccc(-c2nc3ccccc3s2)c1)c1ccc2c(c1)OCCO2`, the IC50 in the experiment with MDA-MB-231 [3] is above 10 µM; with HUVEC [1], 2.6 µM; with HUVEC [4], 2.6 µM; in the experiment on MDA-MB-231 [5], above 10 µM.

`Cc1ccc(-c2nc3ccccc3[nH]2)cc1NC(=S)NCc1ccc2c(c1)OCO2`: the IC50 with MDA-MB-231 [3], in the experiment on HUVEC [1], in the experiment on HUVEC [4] and with MDA-MB-231 [5] was above 10 µM each time.

Values taken from ChEMBL document CHEMBL3351892, “Synthesis and structure-activity relationship of non-peptidic antagonists of neuropilin-1 receptor” (Bioorg Med Chem Lett, 2014).
